Data on three compounds can be found in BindingDB's records for PubMed 35700596 (2022).

pIC50: −log10 of the molar value.

The assay addresses T1, Nuclear factor of activated T-cells, cytoplasmic 1 (Homo sapiens, UniProt O95644).
T1 sequence (O95644 whole entry): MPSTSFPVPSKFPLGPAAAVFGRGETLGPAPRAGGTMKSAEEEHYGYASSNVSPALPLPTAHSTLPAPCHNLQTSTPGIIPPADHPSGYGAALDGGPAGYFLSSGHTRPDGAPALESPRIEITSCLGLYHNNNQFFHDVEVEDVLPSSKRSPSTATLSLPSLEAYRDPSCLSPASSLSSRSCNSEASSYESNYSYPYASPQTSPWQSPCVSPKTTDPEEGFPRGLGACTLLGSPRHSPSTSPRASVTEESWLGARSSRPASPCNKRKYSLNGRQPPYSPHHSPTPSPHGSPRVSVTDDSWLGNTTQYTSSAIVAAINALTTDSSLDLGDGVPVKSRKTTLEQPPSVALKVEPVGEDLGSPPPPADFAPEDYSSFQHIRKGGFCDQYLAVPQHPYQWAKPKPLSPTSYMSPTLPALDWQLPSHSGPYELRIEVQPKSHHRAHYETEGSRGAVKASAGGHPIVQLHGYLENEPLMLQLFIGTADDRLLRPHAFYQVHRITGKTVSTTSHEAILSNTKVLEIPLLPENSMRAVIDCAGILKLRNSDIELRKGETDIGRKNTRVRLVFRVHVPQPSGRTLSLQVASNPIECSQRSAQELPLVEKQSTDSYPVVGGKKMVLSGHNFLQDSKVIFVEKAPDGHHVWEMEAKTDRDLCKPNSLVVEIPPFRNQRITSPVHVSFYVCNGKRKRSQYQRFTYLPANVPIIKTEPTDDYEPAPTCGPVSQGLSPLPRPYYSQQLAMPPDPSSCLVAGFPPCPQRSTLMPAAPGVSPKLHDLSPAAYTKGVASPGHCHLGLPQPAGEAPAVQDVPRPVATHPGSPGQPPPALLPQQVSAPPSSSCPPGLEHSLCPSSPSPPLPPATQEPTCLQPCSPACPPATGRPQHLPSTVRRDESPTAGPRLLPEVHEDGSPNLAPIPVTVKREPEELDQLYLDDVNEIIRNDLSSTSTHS
The assay can be described thus: Inhibition of NFATC activity in HEK293T cells preincubated for 2 hrs followed by ionomycin/phorbol 12-myristate 13-acetate stimulation and measured after 4 hrs by luciferase reporter assay. The procedure, abridged:
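HEK 293T cells (7.5 × 10⁴/well) co-transfected by CaCl₂ method with 100 ng 3xNFAT-luc and 1 ng pRLnull as transfection control. At 24 h, compound added for 2 h, then stimulated with 1 µM ionomycin, PMA and CaCl₂ for 4 h (20 ng/ml PMA and 2 mM CaCl₂ per figure legend). Luciferase read from crude extracts, relative to stimulated no-compound control (100%). Single doses 50 and 5 μM; dose-response 0.1–50 μM. IC50 by nonlinear regression; 3 experiments in triplicate.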
Turning to `Cc1ccc(C(=O)NCC(=O)Nc2cc(S(=O)(=O)Nc3ccc(Cl)cc3)ccc2Cl)s1`, the pIC50 is 5.35.
To `CS(=O)(=O)NCc1cccc(NC(=O)c2ccc3[nH]ccc3c2)c1` belongs 4.94; to `CS(=O)(=O)NCc1cccc(NC(=O)c2csc3ccccc23)c1`, 4.73.
